Results: ChEMBL document CHEMBL3603816, “Synthetic Small Molecules Derived from Natural Vitamin K Homologues that Induce Selective Neuronal Differentiation of Neuronal Progenitor Cells” (2015)
Calls of active or inactive are those of the source. No cut-off for these calls is given here.

Experiments:
Neuronal progenitor cell [1] = assay: Induction of neuronal differentiation in mouse neuronal progenitor cells assessed as expression of Gfap at 1 uM treated for every second day for 4 days by immunofluorescence staining method; assay type: functional
Outline: (§1)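 Neural stem/progenitor cells dissociated from embryonic day 14 mouse cerebrum. Cultured 24 h after seeding, then given 1 μM analogue every second day for 4 days. Immunofluorescence with Map2 (neurons, red) and Gfap (astrocytes, green), nuclei counterstained with DAPI. Imaged by confocal laser microscopy; the legend states staining after 48 h.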

Neuronal progenitor cell [2] = assay: Induction of neuronal differentiation in mouse neuronal progenitor cells assessed as expression of Map2 at 1 uM treated for every second day for 4 days by immunofluorescence staining method; assay type: functional; outline: as §1
[3] = Induction of neuronal differentiation in mouse neuronal progenitor cells assessed as expression of Map2 at 1 uM treated for every second day for 4 days by real-time PCR method relative to control
Neuronal progenitor cell [4] = assay: Induction of neuronal differentiation in mouse neuronal progenitor cells assessed as relative ratio of expression of Map2/Gfap mRNA at 1 uM treated for every second day for 4 days by RT-PCR analysis; assay type: functional
Outline: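 E14 mouse cerebral progenitor cells, cultured 24 h, then treated with 1.0 × 10−6 M compound or ethanol for 4 days. mRNA extracted; Map2, Gfap and β-actin levels quantitated by real-time PCR, and the Map2/Gfap ratio calculated. Means of three independent experiments ± SD. Dunnett's t-test versus EtOH.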

| SMILES | Activity (Neuronal progenitor cell [1]) | Activity (Neuronal progenitor cell [2]) | fold change (FC) [3] | Activity (Neuronal progenitor cell [4]) |
| --- | --- | --- | --- | --- |
| C/C(=C\CO)CC/C=C(\C)CC/C=C(\C)Cc1cccc(C)c1 | inactive | Active | – | – |
| CC1=C(C/C=C(\C)CC/C=C(\C)Cc2ccccc2)C(=O)c2ccccc2C1=O | inactive | Active | 1.5 | – |
| CC(C)=CCC/C(C)=C/CC/C(C)=C/CC1=C(C)C(=O)c2ccccc2C1=O | – | – | – | Active |
| CC1=C(C/C=C(\C)CC/C=C(\C)Cc2cccc(C)c2)C(=O)c2ccccc2C1=O | inactive | Active | 1.5 | – |
| CC1=C(C/C=C(\C)CC/C=C(\C)Cc2ccc(-c3ccccc3)cc2)C(=O)c2ccccc2C1=O | inactive | Active | 1.5 | – |
| CC1=C(C/C=C(\C)CC/C=C(\C)Cc2cccc3ccccc23)C(=O)c2ccccc2C1=O | inactive | Active | 1.5 | – |
| CC1=C(C/C=C(\C)CC/C=C(\C)CC/C=C(\C)Cc2cccc3ccccc23)C(=O)c2ccccc2C1=O | inactive | Active | 1.5 | – |
| C/C(=C\CO)CC/C=C(\C)CC/C=C(\C)Cc1ccccc1 | inactive | Active | – | – |
| C/C(=C\CO)CC/C=C(\C)Cc1cccc(C)c1 | inactive | Active | – | – |
| CC1=C(C/C=C(\C)CC/C=C(\C)CC/C=C(\C)Cc2ccc(-c3ccccc3)cc2)C(=O)c2ccccc2C1=O | inactive | Active | 1.5 | – |
| C/C(=C\CO)CC/C=C(\C)Cc1ccc(-c2ccccc2)cc1 | inactive | Active | – | – |
| C/C(=C\CO)CC/C=C(\C)CC/C=C(\C)Cc1ccc(-c2ccccc2)cc1 | inactive | Active | – | – |
| C/C(=C\CO)CC/C=C(\C)Cc1cccc2ccccc12 | inactive | Active | – | – |
| CC1=C(C/C=C(\C)CC/C=C(\C)CC/C=C(\C)Cc2cccc(C)c2)C(=O)c2ccccc2C1=O | inactive | Active | 1.5 | Active |
| CC1=C(C/C=C(\C)CC/C=C(\C)CC/C=C(\C)Cc2ccccc2)C(=O)c2ccccc2C1=O | inactive | Active | 1.5 | – |
| C/C(=C\CO)CC/C=C(\C)CC/C=C(\C)Cc1cccc2ccccc12 | inactive | Active | – | – |
| C/C(=C\CO)CC/C=C(\C)Cc1ccc2ccccc2c1 | inactive | Active | – | – |
| CC(C)=CCC/C(C)=C/CC1=C(C)C(=O)c2ccccc2C1=O | – | – | – | Active |
| C/C(=C\CO)CC/C=C(\C)Cc1ccccc1 | inactive | Active | – | – |
| C/C(=C\CO)CC/C=C(\C)CC/C=C(\C)Cc1ccc2ccccc2c1 | inactive | Active | – | – |
| CC1=C(C/C=C(\C)CC/C=C(\C)CC/C=C(\C)Cc2ccc3ccccc3c2)C(=O)c2ccccc2C1=O | inactive | Active | 1.5 | – |
| CC1=C(C/C=C(\C)CC/C=C(\C)Cc2ccc3ccccc3c2)C(=O)c2ccccc2C1=O | inactive | inactive | 1.5 | – |
